PglD DTNB: inhibitors of Campylobacter jejuni PglD acetyltransferase; inhibition, % at 12.5 µM; hit rate 0.098% among 360,000; AID 602405; purified PglD enzyme, DTNB colorimetric CoA detection; in the data active = inhibition above about 16%, passing the limit was not always enough
SR-BI uptake up: SR-BI HDL lipid transfer activation; CHO ldlA[mSR-BI] cells, DiI-HDL uptake fluorescence, 3 h; 100 = double the neutral-control signal; activation, % at 12.5 µM; hit rate 0.096% among 320,000; AID 504775;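 active = mean replicate activation of at least 60% and every replicate at or above 60%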
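Material: SR-BI-overexpressing, LDLR-lacking CHO cells | Dosing: Single compound concentration, delivered by pin transfer | Probe or stimulus: Labelled HDL, 10 µg/mL | Signal: Bottom-read cell fluorescence after medium removal, ex 550/em 595 nm | Schedule: 3 h, 37 °C | Evaluation: HDL uptake via cellular fluorescence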
N-glyco inh: blocks N-linked glycosylation in D54 reporter cells; D54 ERlucT glycosylation luciferase reporter, 24 h; percent of 100 nM tunicamycin response; reporter increase, % at 12.5 µM; hit rate 0.23% among 360,000; AID 588692;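 active = mean luciferase reporter signal, scaled so untreated is 0 and the glycosylation-blocking control 100, at or above a set limit in every replicate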;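 also: luciferase carries N-glycosylation sites so blocking glycosylation raises the light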
Rtt109 Vps75: C. albicans Rtt109 histone acetyltransferase inhibition; AID 540336; inhibition, % at 34.9 µM; hit rate 0.16% among 330,000; purified Rtt109/Vps75, ThioGlo CoA-SH fluorescence, 4 h;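 active = inhibition of at least 50% in every replicate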
HIV Env fusion: blocks HIV Env-driven cell-cell fusion. HeLa-JRFL Env/CEM21 cell fusion, luciferase. inhibition, % at 12.3 µM. hit rate 1.1% among 360,000. AID 651610;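 active = mean replicate inhibition score of at least 50 and every replicate individually at or above 50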
SR-BI DiI inh: inhibitors of mouse SR-BI mediated HDL lipid uptake | inhibition, % at 12.5 µM | ldlA[mSR-BI] CHO cells, DiI-HDL uptake fluorescence, 3 h | Q61009 | AID 488896 | hit rate 0.96% among 320,000;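 active = mean replicate inhibition of at least 70% and a set share of replicates each scoring 70 or more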
Target sequence (Q61009 whole entry, looked up): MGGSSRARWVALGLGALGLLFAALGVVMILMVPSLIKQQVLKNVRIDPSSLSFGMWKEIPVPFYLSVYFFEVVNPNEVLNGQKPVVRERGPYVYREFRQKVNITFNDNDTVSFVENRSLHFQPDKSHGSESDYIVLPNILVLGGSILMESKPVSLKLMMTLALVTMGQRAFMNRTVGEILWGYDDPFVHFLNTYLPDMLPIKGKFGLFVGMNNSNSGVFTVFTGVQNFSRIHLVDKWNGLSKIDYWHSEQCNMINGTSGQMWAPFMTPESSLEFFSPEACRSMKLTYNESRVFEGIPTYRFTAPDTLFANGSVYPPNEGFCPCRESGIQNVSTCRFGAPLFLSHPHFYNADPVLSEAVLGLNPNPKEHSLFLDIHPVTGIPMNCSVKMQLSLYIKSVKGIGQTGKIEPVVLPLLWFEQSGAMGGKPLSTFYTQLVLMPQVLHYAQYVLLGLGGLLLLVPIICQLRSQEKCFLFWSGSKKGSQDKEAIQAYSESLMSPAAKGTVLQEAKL
A number is an active result; . = inactive; ? = inconclusive; / = no result shown; [ ] = remark or other dose. A selection: hits, their analogues and other compounds. The true share with any hit is near 1.9%.

SMILES | PglD DTNB | SR-BI uptake up | N-glyco inh | Rtt109 Vps75 | HIV Env fusion | SR-BI DiI inh
COc1ccccc1C(=O)NC(=S)Nc1ccccc1N1CCCC1 | . | . | . | . | . | 74.7
Cc1noc(C)c1NC(=O)Nc1ccc2c(c1)C(=O)N([C@@H](C)CO)C[C@@H](C)[C@@H](CN(C)Cc1ccc(C(F)(F)F)cc1)OCCCC[C@H](C)O2 | . | / | / | / | . | /
C[C@@H]1CN([C@H](C)CO)C(=O)c2cc(NC(=O)Nc3ccc(F)cc3)ccc2O[C@@H](C)CCCCO[C@@H]1CN(C)Cc1ccc(C(F)(F)F)cc1 | . | / | / | / | 57.4[16.7 µM] | /
COc1ccc(C2CC(c3c(O)cc(C)oc3=O)=NCCS2)c(OC)c1 (stereo not given) | . | . | . | . | / | 78
COC(=O)C(NC(=O)c1ccccc1C)(Nc1ncc(S(=O)(=O)c2ccc([N+](=O)[O-])cc2)s1)C(F)(F)F (stereo not given) | . | . | . | . | ? | .
CCOc1cc(N2CCOCC2)c(OCC)cc1NC(=O)c1ccc2ccccc2n1 | / | . | . | . | . | 95
COc1ccc(S(=O)(=O)N(C)C[C@H]2OCCCC[C@@H](C)Oc3ccc(NC(=O)CCCN(C)C)cc3C(=O)N([C@H](C)CO)C[C@@H]2C)cc1 | . | / | / | / | . | /
CCCCOc1ccc(C(=O)Nc2cc(C)c(OCC(=O)N3CCOCC3)c(C)c2)cc1 | . | . | . | . | . | .
Cc1ccc2sc(C)[n+](CCO)c2c1 | . | . | . | 104 | . | .
CO[C@H](CN(C)S(=O)(=O)c1ccccc1)[C@@H](C)CN(Cc1ccccc1Cl)[C@@H](C)CO | . | / | / | / | / | /
COc1ccc(CC(NC(C)=O)C(=O)NC2CCN(c3nc(C)cc(C)c3C#N)CC2)cc1 (stereo not given) | / | . | . | 53 | . | .
CC1=NN(C(=O)c2ccccc2Cl)C(O)(c2ccccc2)C1 (stereo not given) | . | . | . | . | . | .
COc1ccc(COCC23N=C4SCc5ccccc5C(=O)N4[C@H](c4ccccc4O2)[C@H]3COC(=O)c2ccccc2)cc1 | . | / | / | / | . | /
Cc1ccc(S(=O)(=O)N(C)C[C@H]2Oc3ccc(NC(=O)C4CC4)cc3CC(=O)N([C@@H](C)CO)C[C@H]2C)cc1 | . | / | / | / | / | /
CNc1nc(-c2ccc3c(c2)CCN3C(=O)CC(C)(C)C)c(C)s1 | / | . | . | . | . | 73
COc1cc2c3c(c1)C(C)CC(C)(C)N3C(=O)C2=O (stereo not given) | . | . | . | . | 60 | .
CCOC(=O)[C@@H](C)NS(=O)(=O)N(Cc1ccccc1)[C@H](C(=O)OC)C(C)C | . | . | . | . | . | .
CCNS(=O)(=O)c1ccc(CCC(=O)Nc2cc(Cl)ccc2Oc2ccccc2)cc1 | . | . | . | . | 107.3 | .
C=CCn1c(C)nnc1SCC(=O)NC1CCCCC1 | . | . | . | . | . | .
C[C@@H]1CN([C@@H](C)CO)C(=O)c2cc(NC(=O)CCN3CCOCC3)ccc2O[C@@H]1CN(C)Cc1ccccc1 | . | / | / | / | . | /
O=C(N[C@@H]1CC[C@H](CCNS(=O)(=O)c2ccc(F)cc2)O[C@@H]1CO)C1CC1 | . | / | / | / | 59[16.7 µM] | /
Cc1ccc(S(=O)(=O)N[C@H]2C=C[C@H](CC(=O)N3CCC(Cc4ccccc4)CC3)O[C@H]2CO)cc1 | . | / | / | / | 76[16.7 µM] | /
Cc1cc(NC(=O)CSc2ccc(-c3nc4cc(C)c(C)cc4[nH]3)cn2)no1 | . | . | 44 | . | / | .
CC(=O)N1CCN(c2ncnc3ccccc23)CC1 | . | . | . | 58 | . | .
CN(c1cccc(NC(=O)CSc2ccc(Cl)cc2)c1)S(C)(=O)=O | . | . | . | . | 61 | .
COCC1CCN(Cc2cn(Cc3ccccc3)nc2-c2cc3ccccc3o2)CC1 | / | . | . | . | . | .
CCOC(=O)c1ccc(N2C(=O)c3n[nH]c(C)c3C2c2ccc(OC)c(OC)c2)cc1 (stereo not given) | . | . | . | . | . | .
CCOc1ccc(C(=O)O/N=C(\N)c2ccccn2)cc1 | . | . | . | . | 63 | .
COc1ccc2ccccc2c1/C=N/NC(=O)c1cccc([N+](=O)[O-])c1 | . | . | . | . | . | 86.2
C[C@@H]1CN([C@H](C)CO)S(=O)(=O)c2ccc(Br)cc2O[C@@H]1CN(C)C(=O)C1CC1 | . | / | / | / | . | /
